In ChEMBL document CHEMBL4665831, “Ultrapotent Inhibitor of Clostridioides difficile Growth, Which Suppresses Recurrence In Vivo” (J Med Chem, 2020):

What was measured:
Clostridioides difficile [1] = experiment: Potency index, ratio of vancomycin MIC to test compound MIC for antibacterial activity against Clostridioides difficile NR-32883 P2; type: functional
Escherichia coli = experiment: Antimicrobial activity against Escherichia coli JW55031 harboring TolC mutant assessed as reduction in microbial growth after 48 hrs by CLSI based broth microdilution method; type: functional
How it was run: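 CLSI broth microdilution: strains were grown aerobically overnight on tryptone soy agar at 37°C. A 0.5 McFarland suspension was diluted to ~5 × 10^5 CFU/mL in cation-adjusted Mueller-Hinton broth (E. coli) or tryptone soy broth (enterococci), and agents were serially diluted.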

Clostridioides difficile [2] = experiment: Antimicrobial activity against Clostridioides difficile NR-32883 P2 assessed as reduction in microbial growth after 48 hrs by broth microdilution method; type: functional
How it was run: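 Broth microdilution: a 0.5 McFarland suspension was diluted in brain heart infusion supplemented (BHIS) broth to ~5 × 10^5 CFU/mL. Agents were serially diluted and plates incubated anaerobically at 37°C for 48 h.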

[3] = Selectivity ratio of MIC for antibacterial activity against Bacteroides fragilis HM-709 to antibacterial activity against Clostridioides difficile NR-13435 isolate 9; type: ADME
[4] = Selectivity ratio of MIC for antibacterial activity against Bacteroides fragilis HM-711 to antibacterial activity against Clostridioides difficile NR-32895 P19; type: ADME
[5] = Selectivity ratio of cytotoxicity against human Caco-2 cells to MIC for antibacterial against clostridioides difficile ATCC BAA 1801; type: toxicity, cell-based
Phocaeicola dorei = experiment: Antibacterial activity against Bacteroides dorei HM-719 assessed as reduction in microbial growth after 48 hrs by broth microdilution method; type: organism-based
How it was run: (§1)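 Gut commensal MICs by broth microdilution: a 0.5 McFarland suspension was diluted to ~5 × 10^5 CFU/mL in BHIS broth (Bacteroides) or MRS broth (Lactobacillus). Agents were serially diluted and incubated 48 h at 37°C. MIC was read by visual inspection of growth.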

Clostridioides difficile [6] = experiment: Potency index, ratio of vancomycin MIC to test compound MIC for antibacterial activity against Clostridioides difficile ATCC 43255; type: functional
Lactobacillus crispatus = experiment: Antibacterial activity against Lactobacillus crispatus HM-371 assessed as reduction in microbial growth after 48 hrs by broth microdilution method; how it was run: as §1
Bacteroides fragilis = experiment: Antibacterial activity against Bacteroides fragilis HM-711 assessed as reduction in microbial growth after 48 hrs by broth microdilution method; type: organism-based; how it was run: as §1
[7] = Selectivity ratio of MIC for antibacterial activity against Bacteroides fragilis HM-711 to antibacterial activity against Clostridioides difficile NR-32904 P30; type: ADME
Clostridioides difficile [8] = experiment: Potency index, ratio of vancomycin MIC to test compound MIC for antibacterial activity against Clostridioides difficile NR-13435 isolate 9; type: functional
Clostridioides difficile [9] = experiment: Antibacterial activity against Clostridioides difficile ATCC 43255 infected in CDI mouse model assessed as survival rate at 50 mg/kg, po for 5 days and measured on day 21 relative to control; type: functional; conditions: ATCC 43255, po, 504 h, time 21 day

## O=C(Nc1nnc(-c2cc(Cl)cc(Cl)c2)o1)c1ccc(SC(F)(F)F)cc1
Clostridioides difficile [1]
  Ratio: 2.5
Escherichia coli
  MIC: 9.2 µM
Clostridioides difficile [2]
  MIC: 0.02 µM
[3]
  Selectivity ratio: 100
[4]
  Selectivity ratio: 100
[5]
  Selectivity ratio: > 9000
Phocaeicola dorei
  MIC: 4.6 µM
Clostridioides difficile [6]
  Ratio: 2.5
Lactobacillus crispatus
  MIC: 36.8 µM
Bacteroides fragilis
  MIC: 4.6 µM
[7]
  Selectivity ratio: 100
Clostridioides difficile [8]
  Ratio: 2.5
Clostridioides difficile [9]
  survival at 50 mg/kg: 100%
